Assay results pooled from the literature.
CES1: Liver carboxylesterase 1 (CES1, Homo sapiens, UniProt P23141)
F2: Prothrombin (F2, Homo sapiens, UniProt P00734)
gag-pol protease: Gag-Pol polyprotein, protease (gag-pol, Human immunodeficiency virus type 1 group M subtype B, UniProt P04585)
tlpQ: tlpQ (Pseudomonas aeruginosa, UniProt Q9I0I4)

SMILES	target	assay	conditions	measurement	result
O=c1c2cc(Cl)ccc2[nH]c(=S)n1Cc1ccc(-c2nnn[nH]2)nc1	Voltage-gated inwardly rectifying potassium channel KCNH2 (KCNH2, Homo sapiens, UniProt Q12809)	ion current, inhibitor, patch clamp	pH 7.4	IC50	> 10 µM
Cn1c(=O)n(CCCCN2CCC3(CC2)OCc2ccccc23)c2ccccc21	Sodium-dependent dopamine transporter (Slc6a3, Rattus norvegicus, UniProt P23977)	ligand displacement, radioligand	cell membranes	Ki	0.311 µM
C=CCc1ccc(O)c(-c2cc(CC=C)ccc2O)c1	CES1	enzyme activity, inhibitor		Ki	0.094 µM
CCOC(=O)N[C@@H](CCCNC(=N)N)C(=O)N[C@@H](CCC(N)=O)C(=O)N[C@@H](Cc1ccccc1)C(=O)N[C@@H](CCCNC(=N)N)C(=O)c1nc2ccccc2s1	F2	cell-free assay		Ki	> 10 µM
CCOC(=O)c1ccc(OC(=O)CCCCCN=C(N)N)cc1	F2	enzyme activity, inhibitor		IC50	0.588 µM
COc1c2c(cc3c1-c1c(cc4c(c1OC)OCO4)C[C@H](C)[C@H](C)C3)OCO2	CES1	enzyme activity, inhibitor		Ki	0.0898 µM
COc1ccc(S(=O)(=O)N(CC(C)C)C[C@@H](O)[C@H](Cc2ccccc2)NC(=O)O[C@@H]2CCC[C@@]23CCO[C@@H](c2ccccc2OC)C3)cc1	gag-pol protease	enzyme activity, inhibitor		Ki	0.0167 µM
CC(C)=CCC[C@](C)(O)[C@H]1CC[C@]2(C)[C@@H]1[C@H](O)C[C@@H]1[C@@]3(C)CC[C@H](O)C(C)(C)[C@@H]3[C@@H](O[C@@H]3O[C@H](CO)[C@@H](O)[C@H](O)[C@H]3O)C[C@]12C	Aldo-keto reductase family 1 member B10 (AKR1B10, Homo sapiens, UniProt O60218)	binding, BLI		Kd	3.19 µM
COc1ccc(S(=O)(=O)N(CC(C)C)C[C@@H](O)[C@H](Cc2ccccc2)NC(=O)O[C@H]2CCC[C@@]23CCO[C@@H](c2cc(OC)cc(OC)c2)C3)cc1	gag-pol protease	enzyme activity, inhibitor		Ki	0.0026 µM
CN1CCC(CNc2ccc3ncc(-c4cccc(OC(F)(F)F)c4)n3n2)CC1	3',5'-cyclic-AMP phosphodiesterase 4D (PDE4D, Homo sapiens, UniProt Q08499)	enzyme activity, inhibitor		IC50	5.04 µM
COc1ccc(S(=O)(=O)N(CC(C)C)C[C@@H](O)[C@H](Cc2ccccc2)NC(=O)O[C@@H]2CCC[C@@]23CCO[C@@H](c2cccc(OC)c2)C3)cc1	gag-pol protease	enzyme activity, inhibitor		Ki	1.14 µM
NCCc1c[nH]c2ccc(O)cc12	tlpQ	binding, ITC		Kd	> 1000 µM
COCCC(=O)N[C@@H](CCC(N)=O)C(=O)N[C@@H](Cc1ccccc1)C(=O)N[C@@H](CCCNC(=N)N)C(=O)c1nc2ccccc2s1	F2	cell-free assay		Ki	> 10 µM
COc1cc2c(cc1OC)CN(CCc1ccc(NC(=O)c3cccc4c(=O)c5cccc(OC)c5[nH]c34)cc1)CC2	5-hydroxytryptamine receptor 1B (HTR1B, Homo sapiens, UniProt P28222)	cell-free assay		Ki	> 10 µM
NC[C@H](O)c1ccc(O)c(O)c1	tlpQ	binding, ITC		Kd	> 1000 µM
